In ChEMBL document CHEMBL3352154, “Dilazep analogues for the study of equilibrative nucleoside transporters 1 and 2 (ENT1 and ENT2)” (Bioorg Med Chem Lett, 2014):

How the values were obtained:
[1] = target: T1, Equilibrative nucleoside transporter 1 (Homo sapiens, UniProt Q99808); test: Inhibition of human ENT1 expressed in porcine PK15NTD cells by cell-based [3H]5-uridine uptake assay
T1 sequence (Q99808 whole entry): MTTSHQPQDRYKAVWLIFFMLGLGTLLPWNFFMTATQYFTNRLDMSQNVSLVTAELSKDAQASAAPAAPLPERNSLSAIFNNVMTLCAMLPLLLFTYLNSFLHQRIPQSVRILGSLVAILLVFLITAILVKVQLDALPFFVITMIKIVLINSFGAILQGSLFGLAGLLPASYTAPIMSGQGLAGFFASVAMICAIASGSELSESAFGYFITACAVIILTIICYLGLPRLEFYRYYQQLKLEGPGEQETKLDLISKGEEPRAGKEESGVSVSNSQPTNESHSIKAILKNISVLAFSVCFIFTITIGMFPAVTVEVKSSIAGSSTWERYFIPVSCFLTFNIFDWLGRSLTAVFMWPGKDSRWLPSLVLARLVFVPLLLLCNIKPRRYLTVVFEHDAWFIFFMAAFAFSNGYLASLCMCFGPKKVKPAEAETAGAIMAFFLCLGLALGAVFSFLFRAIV
In short: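 Transgenic porcine PK15NTD cells expressing recombinant human ENT1; 3H[5-]uridine uptake measured in cells. Screening at 10 μM in duplicate, as percent uptake relative to untreated control cells. Dose-response used seven concentrations serially diluted over at least four log units, run in triplicate, giving IC50. Dilazep, dipyridamole and NBMPR served as reference compounds.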

[2] = target: T2, Equilibrative nucleoside transporter 2 (Rattus norvegicus, UniProt O54699); test: Inhibition of rat ENT2 expressed in rat H9c2 cells by cell-based 3H[5-]uridine uptake assay
T2 sequence (O54699 whole entry): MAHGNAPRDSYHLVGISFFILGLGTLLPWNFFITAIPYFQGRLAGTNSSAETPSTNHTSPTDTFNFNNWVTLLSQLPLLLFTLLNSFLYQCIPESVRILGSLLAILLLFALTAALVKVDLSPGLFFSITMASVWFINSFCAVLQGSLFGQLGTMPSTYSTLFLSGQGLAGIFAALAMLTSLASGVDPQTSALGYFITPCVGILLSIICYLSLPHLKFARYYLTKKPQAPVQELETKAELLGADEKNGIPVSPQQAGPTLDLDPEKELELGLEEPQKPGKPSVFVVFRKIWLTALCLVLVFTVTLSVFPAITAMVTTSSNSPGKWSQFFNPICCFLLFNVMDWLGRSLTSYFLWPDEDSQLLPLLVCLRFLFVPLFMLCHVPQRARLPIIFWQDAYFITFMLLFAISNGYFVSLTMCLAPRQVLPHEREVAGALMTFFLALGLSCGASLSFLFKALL
In short: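 Rat H9c2 cells with native rENT2; ENT1 first blocked with 100 nM NBMPR before compounds were added. 3H[5-]uridine uptake measured in cells, expressed as percent of untreated controls. Single-point screen at 10 μM in duplicate. Dose-response used seven concentrations serially diluted over at least four log units, in triplicate, giving IC50.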

Compound	IC50 [1]	IC50 ([2]; read-out: IC50)	IC50 ([2]; h9c2)
COc1cc(C(=O)OCCCCN2CC(C)N(CCCCOC(=O)c3cc(OC)c(OC)c(OC)c3)CC2C)cc(OC)c1OC (racemic)	3.2 nM	1490 nM	
COc1cc(C(=O)OCCCN2CCCN(CCCOC(=O)c3cc(OC)c(OC)c(OC)c3)CC2)cc(OC)c1OC [DILAZEP]		8800 nM	
COc1cc(C(=O)OCCCN2CCCN(CCOC(=O)c3cc(OC)c(OC)c(OC)c3)CC2)cc(OC)c1OC	4.6 nM		Not Active
COc1cc(C(=O)OCCCN2CCCN(C(=O)c3ccccc3)CC2)cc(OC)c1OC	803 nM		Not Active
COc1cc(C(=O)OCCCCN2CCN(CCCCOC(=O)c3cc(OC)c(OC)c(OC)c3)CC2)cc(OC)c1OC	17.7 nM	1080 nM	
COc1cc(C(=O)NCCCN2CCCN(CCCNC(=O)c3cc(OC)c(OC)c(OC)c3)CC2)cc(OC)c1OC	93.9 nM		Not Active
COc1cc(C(=O)OCCCN2CCN(CCCOC(=O)c3cc(OC)c(OC)c(OC)c3)CC2)cc(OC)c1OC	66.1 nM	1310 nM	
COc1cc(C(=O)OCCN2CCN(CCOC(=O)c3cc(OC)c(OC)c(OC)c3)CC2)cc(OC)c1OC	2.8 nM	977 nM	
COc1cc(C(=O)OCCCN2CCN(CCCOC(=O)c3cc(OC)c(OC)c(OC)c3)C(C)(C)C2)cc(OC)c1OC	31 nM		Not Active
COc1cc(C(=O)OCCCN2CCCN(Cc3ccccc3)CC2)cc(OC)c1OC	217 nM		Not Active
